Experimental data taken from ChEMBL document CHEMBL4350998, “Design, synthesis, and structure-activity relationship studies of l-amino alcohol derivatives as broad-spectrum antifungal agents” (Eur J Med Chem, 2019).
Converted amounts (≈) assume the structure as drawn.

Key:
Candida albicans [1] = test: Antifungal activity against Candida albicans CPCC 400523 assessed as inhibition of visible microbial growth by NCCLS protocol based method; format: functional
Candida albicans [2] = test: Antifungal activity against Candida albicans ATCC SC5314 assessed as inhibition of visible microbial growth by NCCLS protocol based method; format: functional
Outline: (§1)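 Compounds dissolved in DMSO and serially diluted into growth medium. MIC was read as the lowest concentration that inhibited visible fungal growth.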

Cryptococcus neoformans = test: Antifungal activity against Cryptococcus neoformans CGMCC 2.3161 assessed as inhibition of visible microbial growth by NCCLS protocol based method; format: functional; outline: as §1
Candida tropicalis = test: Antifungal activity against Candida tropicalis CGMCC 2.3739 assessed as inhibition of visible microbial growth by NCCLS protocol based method; format: functional; outline: as §1
Aspergillus fumigatus = test: Antifungal activity against Aspergillus fumigatus CGMCC 3.7795 assessed as inhibition of visible microbial growth by NCCLS protocol based method; format: functional; outline: as §1
Candida albicans [3] = test: Antifungal activity against Candida albicans SC5314; format: functional
Candida albicans [4] = test: Antifungal activity against fluconazole-resistant Candida albicans Strain 17# assessed as inhibition of visible microbial growth by NCCLS protocol based method; format: functional
Outline: (§2)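 Broth dilution MIC against clinical fluconazole-resistant C. albicans isolates from AIDS patients. Compounds dissolved in DMSO and serially diluted into growth medium. MIC was taken as the lowest concentration that inhibits visible fungal growth. Fluconazole and itraconazole served as positive controls.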

Candida albicans [5] = test: Antifungal activity against fluconazole-resistant Candida albicans Strain CaR assessed as inhibition of visible microbial growth by NCCLS protocol based method; format: functional; outline: as §2
[6] = molecular target: T1, Lanosterol 14-alpha demethylase (Candida albicans (strain SC5314 / ATCC MYA-2876) (Yeast), UniProt P10613); test: Inhibition of CYP51 in Candida albicans ATCC SC5314 assessed as ergosterol level at 0.13 ug/ml incubated for 16 hrs by GC/MS analysis (reference value: 100%); set-up: scale not given: the % may be the effect or the level left; conditions: candida albicans sc5314, 16 h
T1 sequence (P10613 whole entry): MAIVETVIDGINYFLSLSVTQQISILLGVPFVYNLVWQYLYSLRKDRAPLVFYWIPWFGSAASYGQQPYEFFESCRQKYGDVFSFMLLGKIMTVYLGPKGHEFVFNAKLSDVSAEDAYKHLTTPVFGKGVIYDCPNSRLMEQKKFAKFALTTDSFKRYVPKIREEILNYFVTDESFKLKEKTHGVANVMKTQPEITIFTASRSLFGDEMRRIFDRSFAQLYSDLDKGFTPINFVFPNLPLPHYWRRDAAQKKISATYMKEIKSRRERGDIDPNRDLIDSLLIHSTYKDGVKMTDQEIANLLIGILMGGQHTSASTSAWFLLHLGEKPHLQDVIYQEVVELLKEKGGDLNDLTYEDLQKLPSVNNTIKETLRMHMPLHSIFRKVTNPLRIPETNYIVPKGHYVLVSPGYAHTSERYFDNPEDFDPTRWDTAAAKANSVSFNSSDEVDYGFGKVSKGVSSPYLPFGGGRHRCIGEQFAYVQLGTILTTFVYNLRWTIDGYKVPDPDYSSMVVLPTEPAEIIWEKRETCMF

[7] = molecular target: T1, Lanosterol 14-alpha demethylase; test: Inhibition of CYP51 in Candida albicans ATCC SC5314 assessed as ergosterol level at 0.5 ug/ml incubated for 16 hrs by GC/MS analysis (reference value: 100%); set-up: scale not given: the % may be the effect or the level left; conditions: candida albicans sc5314, 16 h
[8] = molecular target: T1, Lanosterol 14-alpha demethylase; test: Inhibition of CYP51 in Candida albicans ATCC SC5314 assessed as ergosterol level at 2 ug/ml incubated for 16 hrs by GC/MS analysis (reference value: 100%); set-up: scale not given: the % may be the effect or the level left; conditions: candida albicans sc5314, 16 h
[9] = molecular target: T1, Lanosterol 14-alpha demethylase; test: Inhibition of CYP51 in Candida albicans ATCC SC5314 assessed as ergosterol level at 8 ug/ml incubated for 16 hrs by GC/MS analysis (reference value: 100%); set-up: scale not given: the % may be the effect or the level left; conditions: candida albicans sc5314, 16 h
[10] = molecular target: T1, Lanosterol 14-alpha demethylase; test: Inhibition of CYP51 in Candida albicans ATCC SC5314 assessed as obtusifoliol level at 0.13 ug/ml incubated for 16 hrs by GC/MS analysis (reference value: 0%); set-up: scale not given: the % may be the effect or the level left; conditions: candida albicans sc5314, 16 h
[11] = molecular target: T1, Lanosterol 14-alpha demethylase; test: Inhibition of CYP51 in Candida albicans ATCC SC5314 assessed as obtusifoliol level at 0.5 ug/ml incubated for 16 hrs by GC/MS analysis (reference value: 0%); set-up: scale not given: the % may be the effect or the level left; conditions: candida albicans sc5314, 16 h
[12] = molecular target: T1, Lanosterol 14-alpha demethylase; test: Inhibition of CYP51 in Candida albicans ATCC SC5314 assessed as obtusifoliol level at 2 ug/ml incubated for 16 hrs by GC/MS analysis (reference value: 0%); set-up: scale not given: the % may be the effect or the level left; conditions: candida albicans sc5314, 16 h
[13] = molecular target: T1, Lanosterol 14-alpha demethylase; test: Inhibition of CYP51 in Candida albicans ATCC SC5314 assessed as obtusifoliol level at 8 ug/ml incubated for 16 hrs by GC/MS analysis (reference value: 0%); set-up: scale not given: the % may be the effect or the level left; conditions: candida albicans sc5314, 16 h
[14] = molecular target: T1, Lanosterol 14-alpha demethylase; test: Inhibition of CYP51 in Candida albicans ATCC SC5314 assessed as lanosterol level at 0.13 ug/ml incubated for 16 hrs by GC/MS analysis (reference value: 0%); set-up: scale not given: the % may be the effect or the level left; conditions: candida albicans sc5314, 16 h
[15] = molecular target: T1, Lanosterol 14-alpha demethylase; test: Inhibition of CYP51 in Candida albicans ATCC SC5314 assessed as lanosterol level at 0.5 ug/ml incubated for 16 hrs by GC/MS analysis (reference value: 0%); set-up: scale not given: the % may be the effect or the level left; conditions: candida albicans sc5314, 16 h
[16] = molecular target: T1, Lanosterol 14-alpha demethylase; test: Inhibition of CYP51 in Candida albicans ATCC SC5314 assessed as lanosterol level at 2 ug/ml incubated for 16 hrs by GC/MS analysis (reference value: 0%); set-up: scale not given: the % may be the effect or the level left; conditions: candida albicans sc5314, 16 h
[17] = molecular target: T1, Lanosterol 14-alpha demethylase; test: Inhibition of CYP51 in Candida albicans ATCC SC5314 assessed as lanosterol level at 8 ug/ml incubated for 16 hrs by GC/MS analysis (reference value: 0%); set-up: scale not given: the % may be the effect or the level left; conditions: candida albicans sc5314, 16 h
[18] = molecular target: T1, Lanosterol 14-alpha demethylase; test: Inhibition of CYP51 in Candida albicans ATCC SC5314 assessed as eburicol level at 0.13 ug/ml incubated for 16 hrs by GC/MS analysis (reference value: 0%); set-up: scale not given: the % may be the effect or the level left; conditions: candida albicans sc5314, 16 h
[19] = molecular target: T1, Lanosterol 14-alpha demethylase; test: Inhibition of CYP51 in Candida albicans ATCC SC5314 assessed as eburicol level at 0.5 ug/ml incubated for 16 hrs by GC/MS analysis (reference value: 0%); set-up: scale not given: the % may be the effect or the level left; conditions: candida albicans sc5314, 16 h
[20] = molecular target: T1, Lanosterol 14-alpha demethylase; test: Inhibition of CYP51 in Candida albicans ATCC SC5314 assessed as eburicol level at 2 ug/ml incubated for 16 hrs by GC/MS analysis (reference value: 0%); set-up: scale not given: the % may be the effect or the level left; conditions: candida albicans sc5314, 16 h
[21] = molecular target: T1, Lanosterol 14-alpha demethylase; test: Inhibition of CYP51 in Candida albicans ATCC SC5314 assessed as eburicol level at 8 ug/ml incubated for 16 hrs by GC/MS analysis (reference value: 0%); set-up: scale not given: the % may be the effect or the level left; conditions: candida albicans sc5314, 16 h
[22] = Cytotoxicity in human A549 cells assessed as reduction in cell viability at 0.08 uM/L incubated for 24 hrs by MTT assay relative to control; format: cell-based; conditions: read-out: INH
Outline: (§3)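 A549 cells were seeded at 3000 cells/well and preincubated for 16 h at 37 °C, 5% CO2. Medium was then replaced with fresh medium holding compound (DMSO stock diluted to final 0.08, 0.4, 2.0, 10 or 50 μM/L). Exposure lasted 24 h at 37 °C, 5% CO2, followed by MTT for 4 h and absorbance at 490 nm. Results are given as % inhibition.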

[23] = Cytotoxicity in human A549 cells assessed as reduction in cell viability at 0.40 uM/L incubated for 24 hrs by MTT assay relative to control; format: cell-based; conditions: read-out: INH; outline: as §3
[24] = Cytotoxicity in human A549 cells assessed as reduction in cell viability at 2 uM/L incubated for 24 hrs by MTT assay relative to control; format: cell-based; conditions: read-out: INH; outline: as §3
[25] = Cytotoxicity in human A549 cells assessed as reduction in cell viability at 10 uM/L incubated for 24 hrs by MTT assay relative to control; format: cell-based; conditions: read-out: INH; outline: as §3
[26] = Cytotoxicity in human A549 cells assessed as reduction in cell viability at 50 uM/L incubated for 24 hrs by MTT assay relative to control; format: cell-based; conditions: read-out: INH; outline: as §3
[27] = Stability in human plasma assessed as parent compound remaining at 100 uM after 60 mins LC/MS/MS analysis relative to control; format: ADME, cell-free; conditions: read-out: Stability
Outline: (§4)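 Thawed human plasma was cleared at 4000 rpm and spiked from a 100 μM dosing solution to a final 2 μM, in duplicate, at 37 °C. Propantheline served as positive control. Sampling at 0, 10, 30, 60 and 120 min into ACN/MeOH stop solution with tolbutamide and labetalol internal standards. After centrifugation, supernatant was diluted with water and run by LC/MS/MS. % remaining was taken from the analyte/IS peak-area ratio, with no standard curve.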

[28] = Stability in human plasma assessed as parent compound remaining at 100 uM after 120 mins LC/MS/MS analysis relative to control; format: ADME, cell-free; conditions: read-out: Stability; outline: as §4
[29] = molecular target: T1, Lanosterol 14-alpha demethylase; test: Inhibition of CYP51 in Candida albicans ATCC SC5314 assessed as change in sterol components incubated for 16 hrs by GC/MS analysis; conditions: candida albicans sc5314, 16 h

Structure (SMILES) | MIC (Candida albicans [1]) [µg/mL] | MIC (Candida albicans [2]) [µg/mL] | MIC (Cryptococcus neoformans) [µg/mL] | MIC (Candida tropicalis) [µg/mL] | MIC (Aspergillus fumigatus) [µg/mL] | MIC (Candida albicans [4]) [µg/mL] | MIC (Candida albicans [5]) [µg/mL] | Activity [6] [%] | Activity [7] [%] | Activity [8] [%] | Activity [9] [%] | Activity [10] [%] | Activity [11] [%] | Activity [12] [%] | Activity [13] [%] | Activity [14] [%] | Activity [15] [%] | Activity [16] [%] | Activity [17] [%] | Activity [18] [%] | further results
CC(C)OC(=O)C(Cn1ccnc1)NC(=O)c1ccc(-c2ccccc2)cc1 (stereo not given) | 0.25 | < 0.03 | 2 | < 0.06 | > 64 |  |  |  |  |  |  |  |  |  |  |  |  |  |  |  | MIC (Candida albicans [3]): 0.03 µg/mL (≈ 0.0795 µM)
CC[C@H](C)[C@@H](Cn1ccnc1)NC(=O)c1ccc(-c2ccccc2F)cc1F | 0.06 | < 0.03 | 1 | < 0.03 | 2 | 2 | 8 | 98 | 36 | 6.5 | 0 | 0 | 12.2 | 23.8 | 31.3 | 2 | 21 | 20 | 23.8 | 0 | Activity [19]: 30.8%; Activity [20]: 49.7%; Activity [21]: 44.9%; cytotoxicity at 24 h, 0.08 µM [22]: 5.4%; cytotoxicity at 24 h, 0.4 µM [23]: 6.6%; cytotoxicity at 24 h, 2 µM [24]: 7.3%; cytotoxicity at 24 h, 10 µM [25]: 8.3%; cytotoxicity at 24 h, 50 µM [26]: 13.9%; remaining at 1 h, 100 µM [27]: 114%; remaining at 2 h, 100 µM [28]: 92.6%
OC(Cn1cncn1)(Cn1cncn1)c1ccc(F)cc1F [FLUCONAZOLE] | 1 | 0.5 | 4 | 1 | > 64 | > 64 | > 64 | 97.7 | 90.1 | 17.2 | 0 | 0 | 0 | 17.7 | 37.2 | 2.3 | 9.9 | 28 | 22.9 | 0 | Activity [19]: 0%; Activity [20]: 37.1%; Activity [21]: 39.9%; Activity [29]: Dose-dependent effect
